Sequences and labels used below:
B1: Osa-1-4 twister ribozyme (parent)
chain: CCGCCUAACACUGCCAAUGCCGGUCCCAAGCCCGGAUAAAAGUGGAGGGGGCGG

This series covers variants of B1. Description: self-cleavage, relative activity (ratio to wild type); higher = more cleavage; co-transcriptional. The essentials:
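Values are relative activity: the fraction cleaved, normalised to wild type. A doped DNA template for a 54-nucleotide twister ribozyme from Oryza sativa had 97 % wild-type base and 1 % of each other base at the 48 positions downstream of the cleavage site. The RNA was transcribed in vitro for 2 h at 37 °C so that it could cleave itself co-transcriptionally, then sequenced deeply, with cleavage status scored from the presence or absence of upstream sequence in reads.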
Turning to A29C G42C, the self-cleavage is 0.02.
Turning to A29C G42A, the self-cleavage is 0.03.
In the case of A29C G42U, the self-cleavage was found to be 0.01.
Turning to A28G G48U, the self-cleavage came out at 0.04.
Under A28U C25G stands 0.05.
With A28U C25A, the self-cleavage came out at 0.07.
In the case of A28U C25U it was 0.28; in that of A29C A36U, 0.04.
Under A29C A36G stands 0.07; under A29C A36C, 0.03; under A28U U43A, 0.28.
Take A28U U43C: the self-cleavage was found to be 0.15.
In the case of A28U U43G, the self-cleavage turned out to be 0.15.
In the case of A28U A7U it was 0.07; in that of A28U A7C, 0.04; in that of A28U A7G, 0.13.
As for A28G U43A, the self-cleavage turned out to be 0.14.
Under A28G U43C stands 0.1; under A28G U43G, 0.09; under A29C, 0.05.
Under A29G stands 0.4.
Under A29C A40G stands 0.02.
In the case of A29C A40U, the self-cleavage came out at 0.04.
With A29C A40C, the self-cleavage amounted to 0.02.
In the case of A28U G35C it was 0.15.
On to A28U G35A, for which the self-cleavage is 0.73.
In the case of A28U G35U it was 0.71; in that of A28G G50C, 0.14.
On to A28G G50A, for which the self-cleavage came to 0.28.
In the case of A28G G50U it was 0.23; in that of A29G A36G, 0.47; in that of A29G A36C, 0.07.
Under A29G A36U stands 0.32; under A28G G49U, 0.06; under A28G G49C, 0.04.
Under A28G G49A stands 0.06.
With A29C A41G, the self-cleavage worked out at 0.04.
As for A29C A41U, the self-cleavage turned out to be 0.05.
For the variant A29C A41C, the self-cleavage was 0.05.
In the case of A29C G13U it was 0.01.
In the case of A29C G13A it was 0.02.
As for A29C G13C, the self-cleavage was determined as 0.01.
Under A28U A36U stands 0.94; under A28U A36C, 0.21.
Under A28U A36G stands 0.99; under A29C A7G, 0.03.
In the case of A29C A7U it was 0.01; in that of A29C A7C, 0.03.
In the case of A29C G35A, the self-cleavage came out at 0.04.
In the case of A29C G35C it was 0.02; in that of A29C G35U, 0.05; in that of A29C C52A, 0.06.
Regarding A29C C52U, the self-cleavage is 0.06.
For the variant A29C C52G, the self-cleavage came out at 0.05.
In the case of A28U A41G, the self-cleavage turned out to be 0.29.
With A28U A41U, the self-cleavage stood at 0.93.
For the variant A28U A41C, the self-cleavage is 0.79.
Under A28U C15U stands 0.1.
In the case of A28U C15G it was 0.14; in that of A28U C15A, 0.11; in that of A28U G50A, 0.42.
Under A28U G50U stands 0.95; under A28U G50C, 0.81; under A28U A8U, 0.09.
Regarding A28U A8G, the self-cleavage is 0.18.
A28U A8C: the self-cleavage was 0.06.
In the case of A29C C26A it was 0.02.
Under A29C C26G stands 0.02.
In the case of A29C C26U, the self-cleavage stood at 0.03.
As to A28G U18A, the self-cleavage worked out at 0.34.
Under A28G U18G stands 0.59; under A28G U18C, 0.23; under A29C A8C, 0.04.
Take A29C A8G: the self-cleavage came out at 0.03.
Take A29C A8U: the self-cleavage stood at 0.02.
In the case of A29G A7G it was 0.11; in that of A29G A7C, 0.03.
Under A29G A7U stands 0.14; under A28G G54C, 0.14.
A28G G54U: the self-cleavage was determined as 0.27.
For A28G G54A, the self-cleavage was 0.15.
Under A28U G48U stands 0.06; under A28U G48A, 0.06; under A28U G48C, 0.06.
In the case of A29G A38G it was 0.15; in that of A29G A38U, 0.16; in that of A29G A38C, 0.16.
In the case of A28U G45A it was 0.09.
Consider A28U G45U, for which the self-cleavage was found to be 0.07.
In the case of A28U G45C, the self-cleavage stood at 0.06.
In the case of A29C G50C it was 0.03; in that of A29C G50U, 0.04.
Under A29C G50A stands 0.05.
In the case of A29C C20A it was 0.03.
Turning to A29C C20U, the self-cleavage stood at 0.08.
In the case of A29C C20G it was 0.02; in that of A29G A8G, 0.11.
In the case of A29G A8U it was 0.07; in that of A29G A8C, 0.04.
For the variant A29G C11U, the self-cleavage turned out to be 0.11.
Under A29G C11A stands 0.08; under A29G C11G, 0.07; under A28U A29C, 0.03.
In the case of A28U A29U, the self-cleavage turned out to be 0.06.
For A28U A29G, the self-cleavage turned out to be 0.08.
Consider A28U G13A, for which the self-cleavage was 0.06.
In the case of A28U G13C it was 0.02.
Turning to A28U G13U, the self-cleavage amounted to 0.03.
Under A28U G53C stands 0.08; under A28U G53A, 0.42; under A28U G53U, 0.15.
Consider A29C C9U, for which the self-cleavage came to 0.02.
For the variant A29C C9G, the self-cleavage was found to be 0.05.
Take A29C C9A: the self-cleavage was 0.02.
In the case of A29C C25A it was 0.04.
As for A29C C25G, the self-cleavage amounted to 0.02.
Under A29C C25U stands 0.03; under A28U C9A, 0.16.
In the case of A28U C9U it was 0.57; in that of A28U C9G, 0.35.
In the case of A29C G30A it was 0.02.
As to A29C G30C, the self-cleavage was found to be 0.01.
Regarding A29C G30U, the self-cleavage worked out at 0.02.
Under A29C U18G stands 0.06; under A29C U18A, 0.04.
In the case of A29C U18C it was 0.04; in that of A28U G49C, 0.06.
Under A28U G49A stands 0.08; under A28U G49U, 0.09; under A28U G23C, 0.05.
A28U G23U: the self-cleavage was 0.07.
In the case of A28U G23A it was 0.14; in that of A28U C21U, 0.93.
Under A28U C21A stands 0.16.
With A28U C21G, the self-cleavage is 0.07.
As to A28G G53A, the self-cleavage worked out at 0.14.
In the case of A28G G53U it was 0.1; in that of A28G G53C, 0.06.
Under A28G U12G stands 0.07.
Take A28G U12A: the self-cleavage turned out to be 0.12.
On to A28G U12C, for which the self-cleavage was found to be 0.1.
In the case of A29C G23C it was 0.02; in that of A29C G23A, 0.05; in that of A29C G23U, 0.02.
In the case of A28G U37A it was 0.25; in that of A28G U37G, 0.51; in that of A28G U37C, 0.37.
Under A29C G44C stands 0.05.
As to A29C G44U, the self-cleavage worked out at 0.05.
Under A29C G44A stands 0.04; under A29C A38G, 0.04; under A29C A38U, 0.03.
Under A29C A38C stands 0.04.
In the case of A29C G45C it was 0.01; in that of A29C G45A, 0.02.
For A29C G45U, the self-cleavage is 0.01.
As to A29G C14U, the self-cleavage was 0.06.
Consider A29G C14A, for which the self-cleavage came to 0.04.
Take A29G C14G: the self-cleavage is 0.08.
As for A28G U24C, the self-cleavage is 0.07.
In the case of A28G U24A it was 0.06; in that of A28G U24G, 0.02.
Turning to A28U, the self-cleavage was 0.96.
In the case of A28U A40G it was 0.24; in that of A28U A40C, 0.04.
Under A28U A40U stands 0.2.
A29C G47C: the self-cleavage was 0.02.

Values taken from the RNAGym collection of RNA variant scans (doi:10.1002/anie.201605470).
